Results pooled from the literature.
Compare with care: the assays were run in different laboratories.
Target: Cannabinoid receptor 2 (CNR2, Homo sapiens, UniProt P34972)

| SMILES | observed | mode | technique | tested at | setting | endpoint | value |
| --- | --- | --- | --- | --- | --- | --- | --- |
| Clc1ccc2c(C3CCN(CCc4c[nH]c5ccccc45)CC3)c[nH]c2c1 | ligand displacement | – | radioligand | 10 µM | – | inhibition | 11% |
| CCOC(=O)C(CC)(CCCSCCOCCOCCOCCOCCNC(=O)OC(C)(C)C)NC(=O)c1ccc(C2CC2)c(Cc2ccc(F)cc2)n1 (centres unmarked) | cAMP | agonist | – | – | – | Emax | 91% |
| COc1ccc(S(=O)(=O)N2CCCCC2)cc1C | ligand displacement | – | radioligand | 10 µM | – | inhibition | < 30% |
| COCc1c(-c2cc3cc(C)cc(OC)c3s2)c2c(N)ncnn2c1CN1CCNC(=O)C1 | ligand displacement | – | radioligand | 10 µM | – | inhibition | 2% |
| O=C(Nc1cccnn1)N1CCN([C@@H]2CCOc3cc(C(F)(F)F)ccc32)CC1 | ligand displacement | – | – | 20 µM | – | inhibition | 23% |
| COc1cccc2c(C(=O)c3cccc4ccccc34)cn(CCN3CCOCC3)c12 | ligand displacement | – | radioligand | 1 µM | cell membranes | inhibition | 100% |
| CCOC(=O)C(CC)(CCCSCCOCCOCCNc1ccc([N+](=O)[O-])c2nonc12)NC(=O)c1ccc(C2CC2)c(Cc2ccc(F)cc2)n1 (racemic) | cAMP | agonist | – | – | – | Emax | 100% |
| CN(CCN1CCC(OC(=O)Nc2ccccc2-c2ccccc2)CC1)C(=O)c1ccc(CN2CCC(C(N)=O)CC2)cc1 | ligand displacement | – | radioligand | 1 µM | – | inhibition | -2% |
